The source of these data is ChEMBL document CHEMBL1135207, “Novel route to the synthesis of peptides containing 2-amino-1'-hydroxymethyl ketones and their application as cathepsin K inhibitors” (Bioorg Med Chem Lett, 2002).

pKi: −log10 of the molar value.

The target in one experiment is Cathepsin B (Homo sapiens, UniProt P07858). Briefly: Binding affinity against cathepsin B.
The next experiment addresses Cathepsin S (Homo sapiens, UniProt P25774). Briefly: Binding affinity of compound was evaluated against cathepsin S.
A further experiment concerns the target T1, Cathepsin K (Homo sapiens, UniProt P43235).
T1 sequence (P43235 whole entry): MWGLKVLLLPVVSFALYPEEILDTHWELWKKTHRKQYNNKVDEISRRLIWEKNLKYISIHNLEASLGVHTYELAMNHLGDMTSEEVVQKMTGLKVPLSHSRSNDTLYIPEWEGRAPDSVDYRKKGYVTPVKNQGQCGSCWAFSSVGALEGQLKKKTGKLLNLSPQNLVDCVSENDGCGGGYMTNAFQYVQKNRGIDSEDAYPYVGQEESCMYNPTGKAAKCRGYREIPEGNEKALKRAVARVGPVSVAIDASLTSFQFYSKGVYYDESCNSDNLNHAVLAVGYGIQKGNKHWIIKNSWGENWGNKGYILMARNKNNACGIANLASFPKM
Briefly: Binding affinity against cathepsin K.

A further experiment concerns the target Procathepsin L (Homo sapiens, UniProt P07711). The experiment is described as follows: Binding affinity of compound was evaluated against cathepsin L. In short, it runs like this: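 Then Z-Phe-Arg-AMC 10 µM (at Km) added. AMC release followed kinetically (ex355/em460) at room temperature, with inhibitor-free controls. Apparent Ki by Morrison or Henderson tight-binding fit.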

Chain of Procathepsin L (P07711 whole entry): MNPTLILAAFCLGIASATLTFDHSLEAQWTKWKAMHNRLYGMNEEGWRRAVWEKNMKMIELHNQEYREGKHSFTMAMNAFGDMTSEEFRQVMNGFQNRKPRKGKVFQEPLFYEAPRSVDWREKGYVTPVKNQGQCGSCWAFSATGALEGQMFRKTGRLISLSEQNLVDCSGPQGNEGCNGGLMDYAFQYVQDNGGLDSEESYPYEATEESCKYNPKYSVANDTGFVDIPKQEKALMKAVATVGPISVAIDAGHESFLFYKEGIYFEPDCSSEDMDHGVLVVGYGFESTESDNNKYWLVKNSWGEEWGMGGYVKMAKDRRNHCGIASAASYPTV
Chain of Cathepsin S (P25774 whole entry): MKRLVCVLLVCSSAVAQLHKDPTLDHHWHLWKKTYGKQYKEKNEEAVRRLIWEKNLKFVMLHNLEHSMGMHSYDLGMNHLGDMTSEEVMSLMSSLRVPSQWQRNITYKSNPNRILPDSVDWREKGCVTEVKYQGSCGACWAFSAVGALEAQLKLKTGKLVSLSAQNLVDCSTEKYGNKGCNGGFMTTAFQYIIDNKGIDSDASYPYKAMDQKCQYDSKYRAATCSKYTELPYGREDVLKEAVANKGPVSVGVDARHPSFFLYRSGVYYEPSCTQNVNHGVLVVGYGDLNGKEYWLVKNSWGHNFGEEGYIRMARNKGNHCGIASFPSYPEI

For orientation: pKi means the negative decadic logarithm of the Ki, by convention in mol/L. A lower pKi goes with a high Ki. For the compound `COCC(=O)[C@H](CCc1ccccc1)NC(=O)[C@H](CC(C)C)NC(=O)OCc1ccccc1`, the negative-log Ki (pKi) at Cathepsin B is less than 3.82; on Cathepsin S, 5.71; on Cathepsin K, 6.22; on Procathepsin L it was 4.65.
Consider `CC(C)C[C@H](NC(=O)OCc1ccccc1)C(=O)N[C@@H](CCc1ccccc1)C(=O)COCc1ccccc1`, for which the pKi on Cathepsin B was 3.92; on Cathepsin S it was 6.35; at Cathepsin K, 6.00; at Procathepsin L, 5.20.
In the case of `CC(C)C[C@H](NC(=O)c1ccc(CN)cc1)C(=O)N[C@@H](CCc1ccccc1)C(=O)CO`, the pKi is 5.71 on Cathepsin B, 7.34 at Cathepsin S, 8.52 on Cathepsin K and 7.77 at Procathepsin L.
The like results for `CCOCC(=O)[C@H](CCc1ccccc1)NC(=O)[C@H](CC(C)C)NC(=O)OCc1ccccc1` were, in that order, less than 3.82, 5.35, 6.02 and 4.78.
The corresponding values for `CCCC[C@H](NC(=O)[C@@H](NC(=O)c1ccc(CN)cc1)C(C)CC)C(=O)CO` (some centres not stated) are 5.90, 6.34, 7.70 and 6.89.
With `CCC(C)[C@H](NC(=O)c1cccc(C(N)=O)c1)C(=O)N[C@@H](CCc1ccccc1)C(=O)CO` (some centres not stated), the pKi at Cathepsin B is 5.84; on Cathepsin S it was 7.06; on Cathepsin K, 6.95; at Procathepsin L, 6.10.
The like results for `CC(C)C[C@H](NC(=O)OCc1ccccc1)C(=O)N[C@@H](CCc1ccccc1)C(=O)CO` were, in that order, 4.46, 6.73, 7.60 and 6.19.
Consider `CCC(C)[C@H](NC(=O)c1cccc(CN)c1)C(=O)N[C@@H](CCc1ccccc1)C(=O)CO` (some centres not stated), for which the pKi is 6.57 on Cathepsin B, 6.74 on Cathepsin S, 8.40 on Cathepsin K and 7.09 at Procathepsin L.
For the compound `CC(=O)[C@H](CCc1ccccc1)NC(=O)[C@H](CC(C)C)NC(=O)OCc1ccccc1`, the pKi on Cathepsin B is 3.28; at Cathepsin K, 5.84.
For the compound `CCCC[C@H](NC(=O)[C@@H](NC(=O)c1cccc(C(N)=O)c1)C(C)CC)C(=O)CO` (some centres not stated), the pKi at Cathepsin B was 5.94; at Cathepsin S it was 6.96; at Cathepsin K, 6.96; at Procathepsin L it was 6.12.
In the case of `CCC(C)[C@H](NC(=O)OCc1ccccc1)C(=O)N[C@@H](CCc1ccccc1)C(=O)CO` (some centres not stated), the pKi on Cathepsin B is 4.49; on Cathepsin S, 6.09; on Cathepsin K, 7.17; at Procathepsin L, 5.52.
